In the RNAGym collection of RNA variant scans (doi:10.1126/science.aae0568) one finds yeast fitness data, which are given here for 167 variants.

First the molecules themselves.
B1: tRNA (parent)
chain: GUUCCGUUGGCGUAAUGGUAACGCGUCUCCCUCCUAAGGAGAAGACUGCGGGUUCGAGUCCCGUACGGAACG

Fewer inactive variants are shown than the library holds.

The variants in this data set derive from B1. The experiment in a line: yeast fitness relative to wild type (ratio to wild type); higher = fitter; tRNA-Arg(CCU), competitive growth, 37 C, YPD. Put shortly:
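For this measurement, the tRNA-Arg(CCU) gene was varied by chemical synthesis at a 3% per-site mutation rate across 69 sites, and each variant was placed at the native genomic locus in Saccharomyces cerevisiae. The pooled strains went through a 24-hour competition in YPD at 37°C in six parallel replicates, with amplicons from start and end populations read by 100-nucleotide paired-end sequencing. Darwinian fitness relative to wild type followed from the change in each genotype's frequency. Genotypes needed ≥ 100 starting reads, and estimates < 0.5 were set to 0.5.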
On to U2G G12C A20U C33U A37U A57U, for which the yeast fitness was at most 0.5.

In the case of U3A C5A C30G G38C C60G, the yeast fitness was at most 0.5.

For the variant U3A C4A U8C C29G A37C A70C, the yeast fitness was at most 0.5.

For U2G G48A G58C C61A, the yeast fitness is at most 0.5.

Regarding U2G C34U A57C, the yeast fitness was at most 0.5.

As to U2G C34U A57G, the yeast fitness was at most 0.5.

In the case of U2G G39A G51A, the yeast fitness is at most 0.5.

Consider U2G G6A C22U C27U A36U C60G, for which the yeast fitness was at most 0.5.

For U2G G38A G52C C61A, the yeast fitness is 0.555.

With U3A C5U A42C A43U G56C C66U, the yeast fitness is at most 0.5.

Consider U2G U19C G48C G52C C62G, for which the yeast fitness is at most 0.5.

For U3A A21C C24G C62G A70G, the yeast fitness is at most 0.5.

With U3A C5A G12C G25A C30U A69C, the yeast fitness is at most 0.5.

Take U2G G10C A65C: the yeast fitness was at most 0.5.

U2G C60G: the yeast fitness was 0.592.

On to U3A C4A U8C C31U A37U G48C C66U, for which the yeast fitness is at most 0.5.

As to U3A C5G A21U C22U U32A C49G, the yeast fitness is 0.599.

As for U3A A42C, the yeast fitness was found to be 0.72.

For the variant U3A A42G, the yeast fitness worked out at 0.73.

U2G C33G G39C A65C: the yeast fitness was at most 0.5.

Turning to U3A A37U A42G, the yeast fitness is at most 0.5.

With U3A C4U C11A U53A A65U, the yeast fitness is at most 0.5.

Regarding U3A C4U G44C, the yeast fitness came to 0.638.

Take U2G G9A G41A: the yeast fitness is at most 0.5.

U2G G25C G52A: the yeast fitness is at most 0.5.

On to U2G G67U, for which the yeast fitness amounted to 0.821.

In the case of U2G G67A, the yeast fitness turned out to be 0.901.

As for U2G G67C, the yeast fitness was found to be 0.759.

Take U3A A45U A69U: the yeast fitness came out at 0.788.

Turning to U2G U13C A21G U35A C55U A65G, the yeast fitness is at most 0.5.

For U2G U7C U28A, the yeast fitness was at most 0.5.

Take U3A A14G A15U A36U G39C A40U C49U C55A: the yeast fitness worked out at 0.612.

Take U2G U3G C11U G52C C55G A70G: the yeast fitness is at most 0.5.

With U2G G25C G52A A57C A70C, the yeast fitness is at most 0.5.

Regarding U3A A14G A15G A20U A37G G41A, the yeast fitness stood at 0.525.

U3A A57C: the yeast fitness turned out to be 0.714.

For U2G U26A G52A, the yeast fitness was at most 0.5.

In the case of U3A A37G A42G G50A C55U U64C, the yeast fitness was at most 0.5.

For U3A A20G C24U C55G C61U, the yeast fitness was at most 0.5.

Take U2G G18C C29G C30A C34G G48C: the yeast fitness worked out at 0.604.

On to U2G C33G G39C C55U, for which the yeast fitness came to 0.523.

U3A A40G C49U: the yeast fitness worked out at 0.54.

Regarding U2G U13A U28A G39A G48A C61G C66G, the yeast fitness was at most 0.5.

U2G C61U: the yeast fitness was determined as 0.88.

As to U3A A40U G56A, the yeast fitness is at most 0.5.

With U2G U7G C60U C61A G67C, the yeast fitness was at most 0.5.

On to U2G G23C G58A, for which the yeast fitness was at most 0.5.

On to U2G C49U G51C C55A, for which the yeast fitness is at most 0.5.

As for U3A C5A G12C G25A C30U, the yeast fitness is at most 0.5.

For the variant U2G G44A G51C, the yeast fitness is at most 0.5.

Turning to U3A A15U, the yeast fitness amounted to 0.695.

U2G G17C C33U U47A: the yeast fitness came out at 0.535.

Regarding U2G U3G C29G C30G C46G, the yeast fitness was at most 0.5.

For the variant U2G G48A C60G, the yeast fitness came out at 0.541.

As for U3A A15C C66U, the yeast fitness was determined as 0.659.

As to U2G C55U C61G A65G G68A, the yeast fitness was at most 0.5.

As for U2G U32G A42U, the yeast fitness is at most 0.5.

As to U3A A14G G23C U32A G52C, the yeast fitness was at most 0.5.

Consider U2G G6A C27U A36U G68C, for which the yeast fitness is at most 0.5.

Regarding U2G U19A U53C G67A, the yeast fitness turned out to be 0.563.

U2G G12A G41C: the yeast fitness came to 0.596.

With U3A C4U A43G, the yeast fitness was determined as 0.579.

U3A A14G G23C A65C: the yeast fitness was at most 0.5.

In the case of U2G G6C U54A, the yeast fitness is at most 0.5.

As to U2G G25U A65U, the yeast fitness was 0.532.

Take U3A C4U U7A C24U A42U G58A C62U G63A: the yeast fitness was at most 0.5.

As for U2G G6A A15U C62G, the yeast fitness is at most 0.5.

With U2G G6A G56C, the yeast fitness was at most 0.5.

For the variant U2G U7C A37C U59C, the yeast fitness was at most 0.5.

For the variant U3A A21C G25U A43C, the yeast fitness was at most 0.5.

For U3A A21C C24G G63A, the yeast fitness is at most 0.5.

On to U3A A20U C49U, for which the yeast fitness amounted to 0.531.

In the case of U2G U32C, the yeast fitness is 0.867.

U2G U32G: the yeast fitness came to 0.68.

Consider U2G U13A G58A, for which the yeast fitness turned out to be 0.585.

On to U3A A14C C46G, for which the yeast fitness is at most 0.5.

With U3A A14C C46U, the yeast fitness was at most 0.5.

On to U3A A45G G67C, for which the yeast fitness was found to be 0.628.

Regarding U2G U28A C33U C46G, the yeast fitness is at most 0.5.

Consider U2G C49G G50C, for which the yeast fitness was determined as 0.536.

With U3A A15G U35C G52A, the yeast fitness came out at 0.525.

As to U2G G63C, the yeast fitness was 0.694.

For the variant U3A C5G G10A C31U C33G G48C, the yeast fitness was at most 0.5.

Turning to U2G C33U G52A, the yeast fitness is at most 0.5.

Consider U3A A37C, for which the yeast fitness is 0.796.

As for U3A A37U, the yeast fitness turned out to be 0.754.

Regarding U3A A37G, the yeast fitness is 0.887.

In the case of U2G G44A, the yeast fitness was 0.849.

Take U2G G18A A40C G68C: the yeast fitness is at most 0.5.

For U2G C33A G39C A69U, the yeast fitness is at most 0.5.

U2G C33U G58C: the yeast fitness came to 0.566.

As to U3A A20G G56A, the yeast fitness stood at 0.707.

With U2G U64C, the yeast fitness was 0.841.

Consider U3A A43G, for which the yeast fitness came out at 0.919.

Consider U2G G6C C11U C27U G63C, for which the yeast fitness is at most 0.5.

On to U3A A15G U35C G52A G58C C66U, for which the yeast fitness was at most 0.5.

Turning to U3A C5G C46G U53A, the yeast fitness came to 0.527.

For U3A A43U C49U, the yeast fitness amounted to 0.69.

With U3A C5A A65U, the yeast fitness is at most 0.5.

U2G U28G U59A: the yeast fitness is at most 0.5.

With U3A A20U C29G C49G G63C, the yeast fitness was at most 0.5.

With U2G G9C A20G A42C A43G C46G C49U A69C, the yeast fitness was at most 0.5.

Turning to U3A C4G G6A U26G A70U, the yeast fitness is at most 0.5.

For the variant U3A A14C C34A G52A A70G, the yeast fitness is 0.673.

Turning to U3A A14U C62U, the yeast fitness was found to be 0.79.

Consider U2G U19A A69U, for which the yeast fitness is 0.551.

Consider U3A A42G U53A, for which the yeast fitness was at most 0.5.

For U2G G48C G52C C62G, the yeast fitness came to 0.541.

In the case of U3A C4A U8C C30U A45C G52C, the yeast fitness was at most 0.5.

For the variant U3A A14U, the yeast fitness was determined as 0.731.

As to U2G G9C A36U A45C, the yeast fitness is at most 0.5.

Turning to U2G C31U U53A, the yeast fitness is at most 0.5.

In the case of U3A C4U U7A C24U, the yeast fitness was at most 0.5.

As for U3A A21C C49G, the yeast fitness is at most 0.5.

As for U2G G68U, the yeast fitness was determined as 0.835.

For U2G C33A, the yeast fitness is 0.632.

As to U3A C5A G6C A15G U16A U26G, the yeast fitness was 0.512.

On to U3A A14U A57U, for which the yeast fitness was at most 0.5.

On to U3A A36G A70C, for which the yeast fitness worked out at 0.991.

As for U3A A20G C22U G44C, the yeast fitness is at most 0.5.

Regarding U3A A15C U47C, the yeast fitness was at most 0.5.

Take U3A C4G U8A G50A A57C A70U: the yeast fitness stood at 0.548.

As to U2G G12A C31G C33G A40U G52A C60G C62U, the yeast fitness was at most 0.5.

Regarding U3A A15U C34U G48A C60U, the yeast fitness was at most 0.5.

As for U2G C49G G50C A70C, the yeast fitness is at most 0.5.

On to U3A C5A C33G C34U, for which the yeast fitness amounted to 0.634.

In the case of U2G U35C, the yeast fitness was 0.72.

For the variant U3A C5A G6C A14C G48C C55U G63U, the yeast fitness is at most 0.5.

For U3A A20U A37G, the yeast fitness came out at 0.608.

As for U3A A21G U28A A42C A57G C66A, the yeast fitness came out at 0.733.

Turning to U3A A40G A57C A69C, the yeast fitness was at most 0.5.

For the variant U2G G10C G67C, the yeast fitness was at most 0.5.

On to U2G G48A G58C, for which the yeast fitness came out at 0.895.

For the variant U3A A37C A45C, the yeast fitness worked out at 0.6.

For U3A A70U, the yeast fitness worked out at 0.86.

With U3A A70C, the yeast fitness was found to be 0.988.

With U2G U26A A43G G44C U53C, the yeast fitness is at most 0.5.

Regarding U3A A14G G58C, the yeast fitness turned out to be 0.753.

For the variant U2G G9C A15U U19C, the yeast fitness was at most 0.5.

As for U3A C4A U8C C29G C33G A42G G48A, the yeast fitness is at most 0.5.

As to U2G U8C U26C G56A, the yeast fitness is at most 0.5.

For U2G G6A U53G U54G C55A, the yeast fitness was at most 0.5.

On to U2G C34G C49G C61U A69G, for which the yeast fitness is at most 0.5.

As to U3A A40C U47A G68C, the yeast fitness was at most 0.5.

For the variant U2G G6A A57G, the yeast fitness was 0.527.

For U3A A15G U47G, the yeast fitness was 0.794.

In the case of U3A A21U C49A, the yeast fitness was at most 0.5.

Regarding U2G G25A A65C, the yeast fitness is 0.637.

Turning to U2G U8C, the yeast fitness amounted to 0.891.

For the variant U3A A21C A36U, the yeast fitness was at most 0.5.

With U3A A21G C33G C34G, the yeast fitness was at most 0.5.

U2G U26A U54A: the yeast fitness is at most 0.5.

As for U3A A14G C24G A42C, the yeast fitness is 0.54.

U3A A21C C24G C49U A65C: the yeast fitness was at most 0.5.

Consider U2G U19A C46U, for which the yeast fitness was at most 0.5.

Regarding U3A A14G G23C A70C, the yeast fitness stood at 0.573.

With U3A C5U, the yeast fitness was found to be 0.85.

In the case of U3A C4U U13A A36U C62A C66U, the yeast fitness is at most 0.5.

For the variant U3A A40C, the yeast fitness was found to be 0.635.

Consider U3A A40G, for which the yeast fitness turned out to be 0.888.

With U3A C4A U16A C30G U53C G67A, the yeast fitness came out at 0.604.

Take U3A C4A U16A C30G U53C G67U: the yeast fitness was at most 0.5.

As for U2G C55A C60G C62G, the yeast fitness is at most 0.5.

For the variant U3A C4A A20C C29A C66U, the yeast fitness was at most 0.5.

For U2G C33U A36U A43C A69C, the yeast fitness is 0.767.

For U2G G10C A69C, the yeast fitness was at most 0.5.

For U2G G10A G50A, the yeast fitness was at most 0.5.
